PG9 Ab binder: binds the HIV-1 gp120 antibody PG9 | 360,000 tested, 0.43% active | TR-FRET gp120-PG9 antibody binding | AID 624416 | inhibition, % at 6.7 µM; in the data active = inhibition above about 8.5%
NR2E3 ag-1: activates human NR2E3 receptor; inhibition of corepressor binding, % at 3.98 µM; Q9Y5X4; AID 602229; 360,000 tested, 0.35% active; CHO-S Gal4-NCOR/VP16-NR2E3 two-hybrid, luciferase;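 active = inhibition above the mean of all tested compounds plus 3 SD, cut at about 70% in these data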;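 note: 0% = DMSO with NR2E3 transfected cells and 100% = cells lacking NR2E3 construct; higher means lower luciferase signal from less NR2E3 corepressor binding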
NR2E3 ag-2: activates human photoreceptor nuclear receptor NR2E3; Q9Y5X4; GST-NR2E3/biotin-RetCOR TR-FRET, 1536-well; inhibition of corepressor binding, % at 4.78 µM; 320,000 tested, 0.12% active; AID 2300;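 active = percent inhibition above the cutoff of mean plus 3 SD of all tested compounds, set per screening campaign, cut at about 20% in these data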;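 note: 0% = DMSO wells and 100% = biotin wells as full block of FRET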
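Material: NR2E3–RetCOR corepressor complex / Incubation: Compound–protein incubation for 5 h at 4 °C / Dosing: compound at 4.8 µM, single dose / Detection: time-resolved FRET / Benchmarks: high control biotin, low control 0.6% DMSO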
rCAG RNA binder: molecules binding r(CAG) RNA repeats; r(CAG) RNA repeat, TO-PRO-1 dye displacement fluorescence; inhibition, % at 3 µM; 370,000 tested, 1.3% active;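 active = inhibition above the plate cutoff, the mean of all test compounds on that plate plus 3 SD, cut at about 35% in these data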;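 note: 0% = DMSO alone and 100% = 100 µM mitoxantrone as full dye displacement; higher means more dye released from RNA so lower well fluorescence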
Rev-erbA mod: modulates human Rev-erb alpha binding to DNA | Rev-erbα–FITC-DNA binding, fluorescence polarization, 90 min | 370,000 tested, 0.79% active | activity, % at 10 µM;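 active = activity above about 14%, limit read from the data; passing the limit was not always enough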;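 note: 0% = DMSO wells with 35 nM protein and 100% = DMSO wells with 750 nM protein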
Target sequence (P20393 whole entry, looked up): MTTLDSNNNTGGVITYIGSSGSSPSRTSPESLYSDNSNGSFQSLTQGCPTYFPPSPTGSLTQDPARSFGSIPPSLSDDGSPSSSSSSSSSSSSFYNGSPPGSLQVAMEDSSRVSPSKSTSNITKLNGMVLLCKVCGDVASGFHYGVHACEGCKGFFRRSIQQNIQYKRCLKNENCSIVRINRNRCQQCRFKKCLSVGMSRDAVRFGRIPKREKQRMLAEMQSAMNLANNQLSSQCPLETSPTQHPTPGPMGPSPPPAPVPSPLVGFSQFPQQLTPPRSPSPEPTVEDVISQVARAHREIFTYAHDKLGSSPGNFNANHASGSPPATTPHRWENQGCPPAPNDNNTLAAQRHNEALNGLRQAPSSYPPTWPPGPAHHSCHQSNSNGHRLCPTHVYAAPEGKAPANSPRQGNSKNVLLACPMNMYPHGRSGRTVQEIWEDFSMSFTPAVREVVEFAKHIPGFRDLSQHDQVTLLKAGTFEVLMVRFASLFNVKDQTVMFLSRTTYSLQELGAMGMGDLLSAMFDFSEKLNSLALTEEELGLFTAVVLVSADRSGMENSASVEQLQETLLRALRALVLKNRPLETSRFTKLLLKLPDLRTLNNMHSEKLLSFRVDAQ
rCAG bind conf: r(CAG) RNA repeat binding, confirmation. shares compounds with rCAG RNA binder. TO-PRO-1 dye displacement fluorescence. inhibition, % at 3 µM. 4,300 tested, 70% active. AID 652065;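 active = inhibition above a per-plate cutoff, the mean inhibition of sample wells plus 3 SD, cut at about 35% in these data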;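 note: loss of TO-PRO-1 fluorescence as compound displaces dye from 1x1 AA loop RNA; 0% = DMSO only wells and 100% = 100 µM mitoxantrone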
DNA CAG counter: counter-screen for rCAG RNA binders: DNA CAG dye complex inhibitors; 4,300 tested, 94% active; shares compounds with rCAG RNA binder; d(CAG) DNA oligo TO-PRO-1 dye displacement, fluorescence; AID 652068; inhibition, % at 3 µM;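 active = inhibition above its plate's cutoff, the mean test-well inhibition plus 3 SD, cut at about 4.8% in these data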;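 note: 0% = DNA dye mix with DMSO and 100% = 100 µM mitoxantrone; hits displace the dye from DNA and so lower well fluorescence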
dCAG dye DR: counter-screen for rCAG binders: inhibitors of DNA CAG TO-PRO-1 complex; shares compounds with rCAG RNA binder; DNA CAG/GTC duplex TO-PRO-1 dye displacement fluorescence; IC50, µM; 250 tested, 20% active; AID 686960; in the data active = IC50 below about 10 µM
* hit, by the source's call; i = inactive; nt = no result given. Hits are enriched below; roughly 2.6% of the tested compounds scored in any of these assays.

SMILES	PG9 Ab binder	NR2E3 ag-1	NR2E3 ag-2	rCAG RNA binder	Rev-erbA mod	rCAG bind conf	DNA CAG counter	others
CCNC(=O)C1(C)CCN(C(=O)c2ccccc2OC(F)(F)F)C1 (stereo not given)	-1	-8	nt	0	2	nt	nt
Cc1ccc(Cl)cc1N1CCN(C(=O)Cc2c(C(=O)O)[nH]c3ccc(Cl)cc23)CC1	0	-42	1	74*	3	84*	55*
C/C(=N/NC(=O)c1sc(NS(=O)(=O)c2ccccc2)nc1C)c1sc(N)nc1C	0	-31	3	79*	-3	10	3
CCCCCCCCCCCCN1CCSCCS1(=O)=O	-1	nt	nt	2	-1	nt	nt
O=S1(=O)CCOCC(CO)N1Cc1cccc(Br)c1 (stereo not given)	nt	nt	nt	2	3	nt	nt
Cc1sc2nc3c(SC(C)C(=O)O)cc(C(=O)c4ccccc4O)cn3c(=O)c2c1C (stereo not given)	-4	-26	1	77*	-1	85*	61*
Cc1ccccc1NC(=O)c1cc(-c2ccco2)nc2ccccc12	-2	-55	nt	5	-17	nt	nt
CCOc1ccc2[nH]c3c(=O)n(CCc4ccc(OC)cc4)cnc3c2c1	-1	20	-4	0	3	nt	nt
Cc1[nH]n(-c2ccc(Br)cc2)c(=O)c1C=Nc1ccc(S(=O)(=O)Nc2nccs2)cc1	0	-14	2	54*	-2	81*	47*
CCNc1ccc(Br)cc(C(=O)/C=C/c2ccc3c(c2)OCO3)c1=O	-1	-42	-4	39*	-6	36*	18*
O=C(Nn1c(O)c(C=C2N=c3ccccc3=N2)sc1=S)c1cccc(Cl)c1	-2	12	-5	73*	6	43*	15*
Cc1cc(/C=C2\SC(=S)NC2=O)c(C)n1-c1ccc(O)cc1	-3	-160	0	49*	-8	42*	14*
N#Cc1ccc(NC(=O)c2sc3cc(C(F)(F)F)cnc3c2-c2cccs2)cc1	-13	-8	0	8	8	nt	nt
Brc1ccccc1OCCCCn1cnc2ccccc21	2	29	-3	-9	8	nt	nt
COCC(=O)Nc1cc(Sc2ccccc2)ccc1N=C(NC(=O)OC)NC(=O)OC	nt	nt	nt	nt	3	nt	nt
COc1cccc(NC(=O)CN(C)C(=O)C2CC(=O)N(CCc3ccc(OC)c(OC)c3)C2)c1 (stereo not given)	0	-42	nt	8	1	nt	nt
CCOc1ccccc1Nc1nnc(SCC(=O)Nc2ccc3[nH]c(=O)[nH]c3c2)s1	0	-1	2	12	-1	nt	nt
COC(=O)C1=C(C)N(Cc2ccc(C(F)(F)F)cc2)C(=NCc2ccc(C(F)(F)F)cc2)NC1c1ccc(F)cc1 (stereo not given)	-2	nt	nt	5	12	nt	nt
CC(C)(C)c1ccc(S(=O)(=O)NC(=O)C2(C)CCN2C(=O)C2(c3ccc(Cl)cc3)CC2)cc1 (stereo not given)	0	15	nt	71*	-1	59*	21*
COc1cc([N+](=O)[O-])cc(/C=C2/SC(=S)N(Cc3ccccc3)C2=O)c1O	0	29	-1	79*	-6	95*	85*
COC(=O)[C@H](CC(C)C)NC(=O)NCCCc1ccccc1	0	-21	4	48*	-3	1	-2
COCCNC(=O)C1(C)CCCN(C(=O)c2ccccc2C(F)(F)F)C1 (stereo not given)	-1	-38	nt	2	5	nt	nt
Cn1c(Cc2cccs2)nnc1SCC(=O)Nc1ccc2c(c1)OCCO2	nt	nt	nt	2	-7	nt	nt
CCCn1cc(CCC(=O)Nc2ccc(Oc3cccnc3)cc2)c2ccccc21	0	nt	nt	4	6	nt	nt
Cc1ccc(S(=O)(=O)Nc2nc(C)c(NC(=O)Nc3ccc(Cl)cc3Cl)s2)cc1	-2	-29	2	62*	-2	59*	24*
SMILES	PG9 Ab binder	NR2E3 ag-1	NR2E3 ag-2	rCAG RNA binder	Rev-erbA mod	rCAG bind conf	DNA CAG counter	others
O=S(=O)(Nc1cccc(S(=O)(=O)N2CCCCC2)c1)c1ccc(Cl)s1	-2	-3	nt	46*	0	35*	12*
COc1ccccc1NS(=O)(=O)c1ccc2c(c1)NC(=O)C(C)S2 (stereo not given)	-2	14	-1	1	-5	nt	nt
NS(=O)(=O)c1cccc(NC(=O)c2ccccc2NS(=O)(=O)c2ccc(F)cc2)c1	2	-34	6	38*	-4	38*	12*
CCCCNC(=O)c1onc(CSc2cccc3ccccc23)c1C(=O)O	0	18	3	62*	-4	53*	14*	dCAG dye DR=i
COc1cc(/C=C2\C(=N)N3N=C(S(C)(=O)=O)SC3=NC2=O)cc(OC)c1OCCOc1ccccc1C	-2	-17	2	55*	-1	92*	81*
Nc1c(C(=O)Nc2ccc(F)cc2)sc2nc(-c3ccco3)ccc12	6	-25	3	35*	-21	55*	26*
O=C(CCCCCn1c(=S)[nH]c2cc3c(cc2c1=O)OCO3)N1CCN(Cc2ccccc2)CC1	4	0	2	2	17	nt	nt
CC(C)NC(=O)C1(C)CCN1C(=O)c1ccc2c(c1)OCO2 (stereo not given)	-2	-22	nt	1	3	nt	nt
Cc1ccc(S(=O)(=O)N2CCC(C(=O)Nc3ccc4c(c3)OCO4)CC2)cc1	0	-10	6	4	-3	nt	nt
C/C(=N\NC(=O)c1ccc(Cl)c(S(=O)(=O)Nc2ccccc2Cl)c1)c1ccncc1	-1	5	-4	51*	0	41*	11*
O=C1N=c2ccc(Br)cc2=C1c1sc(=S)n(NS(=O)(=O)c2ccccc2)c1O	-4	-19	-1	81*	6	80*	50*
O=C(OCC#CCSc1nnc(-c2cccs2)o1)c1ccc(F)cc1	nt	nt	nt	nt	5	nt	nt
CCOC(=O)C1=C(C)N=c2s/c(=C\c3cccc(OCC(=O)O)c3)c(=O)n2C1c1ccccc1OC (stereo not given)	2	-13	-3	10	-2	nt	nt
COCc1cc(N2CCNC[C@H]2C)ccc1N1CCN(Cc2ccccc2)[C@H](C)C1	-2	nt	nt	6	0	nt	nt
O=C(O)c1ccccc1NC(=O)c1cc(-c2ccccc2)nc2ccccc12	0	21	1	56*	2	62*	22*
O=c1[nH]nnc2c1cnn2-c1ccccc1	-2	-29	nt	0	0	nt	nt

Assay outcomes: PubChem BioAssay, several laboratories
